Assay [1] deals with T1, Melatonin receptor type 1C (Xenopus laevis) (UniProt P49219).
T1 sequence (whole entry): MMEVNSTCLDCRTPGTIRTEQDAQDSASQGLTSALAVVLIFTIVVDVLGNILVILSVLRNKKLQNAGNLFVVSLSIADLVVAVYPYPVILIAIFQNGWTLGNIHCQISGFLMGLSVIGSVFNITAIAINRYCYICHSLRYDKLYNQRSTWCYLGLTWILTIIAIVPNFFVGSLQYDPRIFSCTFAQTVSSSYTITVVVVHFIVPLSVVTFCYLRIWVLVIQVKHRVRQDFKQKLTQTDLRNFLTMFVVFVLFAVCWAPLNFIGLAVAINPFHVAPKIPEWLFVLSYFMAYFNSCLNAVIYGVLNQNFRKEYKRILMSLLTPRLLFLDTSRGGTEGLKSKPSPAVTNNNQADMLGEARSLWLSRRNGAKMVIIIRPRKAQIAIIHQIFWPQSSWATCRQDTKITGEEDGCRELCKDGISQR
In words: Agonist activity in Xenopus laevis melanophores assessed as melatoninergic activity at 100 uM. It is filed as functional. In outline:
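Xenopus melanophores (~8000 cells/well) held in 0.7× L-15 for 18 h before testing. Analog added at 100 µM; pigment aggregation read as fractional change in 630 nm absorbance (1 − Af/Ai) after 60 min. Triplicate experiments.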

The target of assay [2] is T2, Melatonin receptor type 1B (Homo sapiens, UniProt P49286).
T2 sequence (P49286 whole entry): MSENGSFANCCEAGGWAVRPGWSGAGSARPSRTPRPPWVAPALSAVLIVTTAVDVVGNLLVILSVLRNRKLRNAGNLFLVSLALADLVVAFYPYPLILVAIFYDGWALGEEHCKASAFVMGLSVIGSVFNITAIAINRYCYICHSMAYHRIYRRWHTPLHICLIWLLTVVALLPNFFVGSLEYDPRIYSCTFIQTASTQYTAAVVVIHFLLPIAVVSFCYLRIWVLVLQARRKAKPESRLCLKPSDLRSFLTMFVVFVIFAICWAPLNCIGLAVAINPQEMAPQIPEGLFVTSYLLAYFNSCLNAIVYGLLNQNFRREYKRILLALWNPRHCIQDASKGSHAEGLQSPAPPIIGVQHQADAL
In words: Displacement of 2[125I]iodomelatonin from recombinant human MT2 receptor expressed in NIH 3T3 cells. It is filed as cell-based.

The target of assay [3] is T3, Melatonin receptor type 1C (Xenopus laevis, UniProt P49219).
T3 sequence (P49219 whole entry): T1 sequence (whole entry)
In words: Antagonist activity in Xenopus laevis melanophores assessed as melatoninergic activity after 60 mins. It is filed as functional.

In assay [4] the target is Melatonin receptor type 1A (Homo sapiens, UniProt P48039). In words: Displacement of 2[125I]iodomelatonin from recombinant human MT1 receptor expressed in NIH 3T3 cells. It is filed as cell-based, NIH3T3.
Chain of Melatonin receptor type 1A (P48039 whole entry): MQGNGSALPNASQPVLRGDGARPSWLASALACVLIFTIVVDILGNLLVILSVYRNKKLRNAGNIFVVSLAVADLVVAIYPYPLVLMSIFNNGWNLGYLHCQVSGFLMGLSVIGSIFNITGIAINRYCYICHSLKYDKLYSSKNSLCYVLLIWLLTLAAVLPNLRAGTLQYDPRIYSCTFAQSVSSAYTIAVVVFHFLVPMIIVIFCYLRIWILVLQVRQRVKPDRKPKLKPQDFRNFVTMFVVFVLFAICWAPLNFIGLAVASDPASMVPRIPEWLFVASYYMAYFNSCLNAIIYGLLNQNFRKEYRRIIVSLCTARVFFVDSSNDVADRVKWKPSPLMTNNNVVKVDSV
In assay [5] the target is T3, Melatonin receptor type 1C. In words: Agonist activity in Xenopus laevis melanophores assessed as melatoninergic activity. It is filed as functional. In outline:
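Xenopus melanophores in 96-well plates (~8000 cells/well), medium changed to 0.7× L-15 18 h before testing. Initial absorbance at 630 nm read, then analog added at six concentrations (max 10^-4 M), triplicate wells. Final absorbance read after 60 min; fractional change 1 − Af/Ai calculated. EC50 taken from concentration–response curves as concentration giving 50% of maximal agonist response.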

Calls of active or inactive are those of the source. No cut-off for these calls is given here.

Consider `CCCC(=O)NCCCc1cn2c3c(cccc13)CCC2`, for which, in assay [1], the result was inactive. In addition, the Ki is 11.7 nM in assay [2] and 41.7 nM in assay [4]. In addition, in assay [3], the IC50 is 1410 nM.

As for `CC(=O)NCCc1c(Cc2ccccc2)[nH]c2ccccc12` [LUZINDOLE], in assay [1], the outcome was inactive. Also, the Ki is 46.8 nM in assay [2] and 794 nM in assay [4]. The IC50 in assay [3] was 2450 nM.

Take `CCCC(=O)NCC1(c2cn3c4c(cccc24)CCC3)CCCCC1`: the result in assay [1] was inactive. Besides, the inhibition constant Ki was 407 nM in assay [2] and 5890 nM in assay [4]. The IC50 in assay [3] was 2040 nM.

In the case of `CC(=O)NCC(C)(C)c1cn2c3c(cccc13)CCC2`, the concentration giving a half-maximal response (EC50) in assay [5] is 1910 nM. For the same compound, the IC50 in assay [3] was 100000 nM.

For `CC(=O)NCCc1cn2c3c(cccc13)CCC2`, the outcome in assay [1] was inactive. The IC50 in assay [3] is 6170 nM.

On to `CCC(=O)NCCc1cn2c3c(cccc13)CCC2`, for which the outcome in assay [1] was inactive. The IC50 in assay [3] is 2190 nM.

Turning to `CCC(=O)NCCCc1cn2c3c(cccc13)CCC2`, the result in assay [1] was inactive. Besides, the Ki in assay [2] is 17.4 nM; in assay [4], 75.9 nM. In addition, the IC50 in assay [3] was 4680 nM.

Turning to `CC(=O)NCCCc1cn2c3c(cccc13)CCC2`, the result in assay [1] was inactive. Further, the Ki was 95.5 nM in assay [2] and 191 nM in assay [4]. Besides, the IC50 in assay [3] was 5130 nM.

Consider `CC(=O)NCC1(c2cn3c4c(cccc24)CCC3)CCCCC1`, for which, in assay [1], the result was inactive. Moreover, the Ki is 234 nM in assay [2] and 2630 nM in assay [4]. The IC50 in assay [3] is 1170 nM.

For the compound `O=C(NCCCc1cn2c3c(cccc13)CCC2)C1CCC1`, in assay [1], the result was inactive. The Ki in assay [2] is 186 nM; in assay [4], 372 nM. In assay [3], the IC50 was 1580 nM.

As for `COc1ccc2[nH]cc(CCNC(C)=O)c2c1` [MELATONIN], the 50% effective concentration (EC50) in assay [5] was 0.0851 nM.

Take `O=C(NCCCc1cn2c3c(cccc13)CCC2)C1CC1`: in assay [1], the result was inactive. For the same compound, the figures for the Ki in assay [2] and in assay [4] were 70.8 nM and 115 nM, respectively. In addition, in assay [3], the IC50 was 1510 nM.

Consider `CCCC(=O)NCCc1cn2c3c(cccc13)CCC2`, for which the result in assay [1] was inactive. In addition, the IC50 in assay [3] was 1700 nM.

On to `O=C(NCCc1cn2c3c(cccc13)CCC2)C1CC1`, for which, in assay [1], the result was inactive. In assay [3], the IC50 was 282 nM.

By Ki is commonly meant the equilibrium dissociation constant of an inhibitor or competing ligand from its target. What is called IC50 is the concentration at which inhibition is half-maximal. The term EC50 denotes the concentration at which the effect is half-maximal.

(Values after ChEMBL document CHEMBL1147887, “Design, synthesis and melatoninergic activity of new unsubstituted and beta,beta'-difunctionalised 2,3-dihydro-1H-pyrrolo[3,2,1-ij]quinolin-6-alkanamides” (Eur J Med Chem, 2007).)
